In ChEMBL document CHEMBL4196177, “Synthesis, Evaluation, and Structure-Activity Relationship Study of Lanosterol Derivatives To Reverse Mutant-Crystallin-Induced Protein Aggregation” (J Med Chem, 2018):
The source made the active and inactive calls.

Key:
Type in all cases: cell-based
[1] = tested on: T1, Gamma-crystallin C (Homo sapiens), P07315 [G129C]; experiment: Inhibition of gamma-crystallin C G129C mutant (unknown origin)-induced intracellular protein aggregation expressed in human HLE-B3 cells at 0.4 uM incubated for 6 to 8 hrs by fluorescence microscopy relative to untreated control
T1 sequence (whole entry): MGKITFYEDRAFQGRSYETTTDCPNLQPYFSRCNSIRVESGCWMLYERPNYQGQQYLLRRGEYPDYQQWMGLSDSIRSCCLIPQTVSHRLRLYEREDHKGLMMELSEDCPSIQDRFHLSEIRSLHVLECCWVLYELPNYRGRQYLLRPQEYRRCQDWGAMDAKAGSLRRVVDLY

[2] = tested on: T2, Beta-crystallin B2 (Homo sapiens), P43320 [V187E]; experiment: Inhibition of beta-crystallin B2 V187E mutant (unknown origin)-induced intracellular protein aggregation expressed in human HLE-B3 cells at 4 uM incubated for 6 to 8 hrs by fluorescence microscopy relative to untreated control
T2 sequence (whole entry): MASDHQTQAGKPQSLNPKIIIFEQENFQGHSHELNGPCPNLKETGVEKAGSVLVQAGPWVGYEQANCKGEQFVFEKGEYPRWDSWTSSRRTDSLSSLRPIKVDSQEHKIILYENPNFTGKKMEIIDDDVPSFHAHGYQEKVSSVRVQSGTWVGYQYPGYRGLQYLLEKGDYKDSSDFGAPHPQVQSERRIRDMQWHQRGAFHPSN

[3] = tested on: T3, Alpha-crystallin B chain (Homo sapiens), P02511 [R120G]; experiment: Inhibition of alpha-crystallin B R120G mutant (unknown origin)-induced intracellular protein aggregation expressed in human HLE-B3 cells at 0.4 uM incubated for 6 to 8 hrs by fluorescence microscopy relative to untreated control
T3 sequence (whole entry): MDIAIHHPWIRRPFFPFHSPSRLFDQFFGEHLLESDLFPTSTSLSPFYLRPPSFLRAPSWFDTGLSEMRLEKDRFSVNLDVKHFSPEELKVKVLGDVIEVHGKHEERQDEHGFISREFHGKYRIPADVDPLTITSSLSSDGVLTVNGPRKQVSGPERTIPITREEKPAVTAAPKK
Procedure, shortened: (§1)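 Cells were transfected with mutant crystallin constructs using Lipofectamine 2000 and cultured for 16 h until the overexpressed mutants formed aggregates. Compounds were then added to the culture medium and incubated for 6~8 h. Aggregate dissolution was scored by fluorescence microscopy. For αB R120G, % inhibition at 0.4 and 4 µM was calculated against DMSO-treated cells; values are mean ± error.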

[4] = tested on: T4, Alpha-crystallin A chain (Homo sapiens), P02489 [Y118D]; experiment: Inhibition of alpha-crystallin A Y118D mutant (unknown origin)-induced intracellular protein aggregation expressed in human HeLa cells at 0.4 uM incubated for 6 to 8 hrs by fluorescence microscopy relative to untreated control
T4 sequence (whole entry): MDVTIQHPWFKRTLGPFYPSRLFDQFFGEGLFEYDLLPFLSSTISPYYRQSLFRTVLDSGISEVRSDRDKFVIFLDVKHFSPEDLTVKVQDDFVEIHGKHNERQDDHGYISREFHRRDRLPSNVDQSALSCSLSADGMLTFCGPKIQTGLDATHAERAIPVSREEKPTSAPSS

[5] = tested on: T2, Beta-crystallin B2 (Homo sapiens), P43320 [V187E]; experiment: Inhibition of beta-crystallin B2 V187E mutant (unknown origin)-induced intracellular protein aggregation expressed in human HLE-B3 cells at 0.4 uM incubated for 6 to 8 hrs by fluorescence microscopy relative to untreated control
[6] = tested on: T3, Alpha-crystallin B chain (Homo sapiens), P02511 [R120G]; experiment: Inhibition of alpha-crystallin B R120G mutant (unknown origin)-induced intracellular protein aggregation expressed in human HLE-B3 cells at 4 uM incubated for 6 to 8 hrs by fluorescence microscopy relative to untreated control; procedure, shortened: as §1
[7] = tested on: T4, Alpha-crystallin A chain (Homo sapiens), P02489 [Y118D]; experiment: Inhibition of alpha-crystallin A Y118D mutant (unknown origin)-induced intracellular protein aggregation expressed in human HLE-B3 cells at 4 uM incubated for 6 to 8 hrs by fluorescence microscopy relative to untreated control
[8] = tested on: T3, Alpha-crystallin B chain (Homo sapiens), P02511 [R120G]; experiment: Inhibition of alpha-crystallin B R120G mutant (unknown origin)-induced intracellular protein aggregation expressed in human HeLa cells at 4 uM incubated for 6 to 8 hrs by fluorescence microscopy relative to untreated control; procedure, shortened: as §1
[9] = tested on: T2, Beta-crystallin B2 (Homo sapiens), P43320 [V187E]; experiment: Inhibition of beta-crystallin B2 V187E mutant (unknown origin)-induced intracellular protein aggregation expressed in human HeLa cells at 0.4 uM incubated for 6 to 8 hrs by fluorescence microscopy relative to untreated control
[10] = tested on: T5, Gamma-crystallin D (Homo sapiens), P07320 [W43R]; experiment: Inhibition of gamma-crystallin D W43R mutant (unknown origin)-induced intracellular protein aggregation expressed in human HLE-B3 cells at 4 uM incubated for 6 to 8 hrs by fluorescence microscopy relative to untreated control
T5 sequence (whole entry): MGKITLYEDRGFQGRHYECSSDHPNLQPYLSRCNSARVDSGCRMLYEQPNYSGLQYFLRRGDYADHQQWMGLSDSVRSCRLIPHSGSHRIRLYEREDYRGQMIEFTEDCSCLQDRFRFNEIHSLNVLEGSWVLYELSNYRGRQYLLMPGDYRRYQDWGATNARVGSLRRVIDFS

[11] = tested on: T4, Alpha-crystallin A chain (Homo sapiens), P02489 [Y118D]; experiment: Inhibition of alpha-crystallin A Y118D mutant (unknown origin)-induced intracellular protein aggregation expressed in human HLE-B3 cells at 0.4 uM incubated for 6 to 8 hrs by fluorescence microscopy relative to untreated control
[12] = tested on: T1, Gamma-crystallin C (Homo sapiens), P07315 [G129C]; experiment: Inhibition of gamma-crystallin C G129C mutant (unknown origin)-induced intracellular protein aggregation expressed in human HeLa cells at 0.4 uM incubated for 6 to 8 hrs by fluorescence microscopy relative to untreated control
[13] = tested on: T5, Gamma-crystallin D (Homo sapiens), P07320 [W43R]; experiment: Inhibition of gamma-crystallin D W43R mutant (unknown origin)-induced intracellular protein aggregation expressed in human HLE-B3 cells at […] incubated for 6 to 8 hrs by fluorescence microscopy relative to untreated control
[14] = tested on: T5, Gamma-crystallin D (Homo sapiens), P07320 [W43R]; experiment: Inhibition of gamma-crystallin D W43R mutant (unknown origin)-induced intracellular protein aggregation expressed in human HeLa cells at 4 uM incubated for 6 to 8 hrs by fluorescence microscopy relative to untreated control
[15] = tested on: T2, Beta-crystallin B2 (Homo sapiens), P43320 [V187E]; experiment: Inhibition of beta-crystallin B2 V187E mutant (unknown origin)-induced intracellular protein aggregation expressed in human HeLa cells at 4 uM incubated for 6 to 8 hrs by fluorescence microscopy relative to untreated control
[16] = tested on: T4, Alpha-crystallin A chain (Homo sapiens), P02489 [Y118D]; experiment: Inhibition of alpha-crystallin A Y118D mutant (unknown origin)-induced intracellular protein aggregation expressed in human HeLa cells at 4 uM incubated for 6 to 8 hrs by fluorescence microscopy relative to untreated control
[17] = tested on: T5, Gamma-crystallin D (Homo sapiens), P07320 [W43R]; experiment: Inhibition of gamma-crystallin D W43R mutant (unknown origin)-induced intracellular protein aggregation expressed in human HeLa cells at 0.4 uM incubated for 6 to 8 hrs by fluorescence microscopy relative to untreated control
[18] = tested on: T1, Gamma-crystallin C (Homo sapiens), P07315 [G129C]; experiment: Inhibition of gamma-crystallin C G129C mutant (unknown origin)-induced intracellular protein aggregation expressed in human HLE-B3 cells at 4 uM incubated for 6 to 8 hrs by fluorescence microscopy relative to untreated control
[19] = tested on: T1, Gamma-crystallin C (Homo sapiens), P07315 [G129C]; experiment: Inhibition of gamma-crystallin C G129C mutant (unknown origin)-induced intracellular protein aggregation expressed in human HeLa cells at 4 uM incubated for 6 to 8 hrs by fluorescence microscopy relative to untreated control
[20] = tested on: T3, Alpha-crystallin B chain (Homo sapiens), P02511 [R120G]; experiment: Inhibition of alpha-crystallin B R120G mutant (unknown origin)-induced intracellular protein aggregation expressed in human HeLa cells at 0.4 uM incubated for 6 to 8 hrs by fluorescence microscopy relative to untreated control; procedure, shortened: as §1

Measured: inhibition

C[C@H](CCCC(C)(C)O)[C@H]1CC[C@@]2(C)C3=C(CC[C@]12C)[C@@]1(C)CC[C@H](O)C(C)(C)[C@@H]1CC3
active: all assays above

C[C@H](CCCC(C)(C)O)[C@H]1CC[C@@]2(C)C3=CC[C@H]4C(C)(C)[C@@H](O)CC[C@]4(C)C3=CC[C@]12C
active: all assays above

C[C@H](CCCC(C)(C)O)[C@H]1CC[C@@]2(C)C3=C(CC[C@]12C)[C@@]1(C)C[C@@H](F)[C@H](O)C(C)(C)[C@@H]1CC3
active: all assays above

C[C@H](CCCC(C)(C)O)[C@H]1CC[C@@]2(C)C3=C(CC[C@]12C)[C@@]1(C)CCC(=O)C(C)(C)[C@@H]1CC3
active: all assays above

C[C@H](CCCC(C)(C)O)[C@H]1CC[C@@]2(C)C3=C(CC[C@]12C)[C@@]1(C)C[C@@H](F)[C@@H](O)C(C)(C)[C@@H]1CC3
active: all assays above
